Measurements: ChEMBL document CHEMBL1147654, “Synthesis and pharmacological evaluation of novel 9- and 10-substituted cytisine derivatives. Nicotinic ligands of enhanced subtype selectivity” (J Med Chem, 2006)

What was measured:
[1] = target: T1, Neuronal acetylcholine receptor; alpha3/beta4 (Rattus norvegicus, UniProt P04757+P12392); assay: Displacement of [3H]epibatidine from rat alpha3beta4 nACHR expressed in human HEK293 cells; type: cell-based
In short: (§1)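 Competition binding in membrane homogenates of stably transfected cells expressing each nAChR subtype, with Ki values derived from displacement.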

[2] = target: T2, Neuronal acetylcholine receptor; alpha4/beta4 (Rattus norvegicus, UniProt P09483+P12392); assay: Displacement of [3H]epibatidine from rat alpha-4-beta-4 nACHR expressed in human HEK293 cells; type: cell-based; in short: as §1
T2 sequence (P09483 whole entry): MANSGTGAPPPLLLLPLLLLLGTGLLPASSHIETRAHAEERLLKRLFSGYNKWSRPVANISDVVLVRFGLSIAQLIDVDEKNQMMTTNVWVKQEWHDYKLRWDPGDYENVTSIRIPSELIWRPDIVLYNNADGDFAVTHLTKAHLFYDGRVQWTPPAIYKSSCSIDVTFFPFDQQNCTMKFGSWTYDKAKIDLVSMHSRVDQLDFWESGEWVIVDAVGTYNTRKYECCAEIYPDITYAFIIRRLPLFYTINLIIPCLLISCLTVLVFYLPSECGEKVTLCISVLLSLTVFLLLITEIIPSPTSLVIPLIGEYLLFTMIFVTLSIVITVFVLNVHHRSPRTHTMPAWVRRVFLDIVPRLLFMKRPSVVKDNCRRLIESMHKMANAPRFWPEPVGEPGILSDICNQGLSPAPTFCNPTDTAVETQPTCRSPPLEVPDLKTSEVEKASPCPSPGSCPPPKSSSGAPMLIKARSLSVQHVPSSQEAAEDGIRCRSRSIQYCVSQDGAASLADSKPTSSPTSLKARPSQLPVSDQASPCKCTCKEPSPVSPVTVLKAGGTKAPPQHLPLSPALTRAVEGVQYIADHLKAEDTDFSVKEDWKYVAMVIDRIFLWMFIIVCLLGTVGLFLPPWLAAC
T2 sequence (P12392 whole entry): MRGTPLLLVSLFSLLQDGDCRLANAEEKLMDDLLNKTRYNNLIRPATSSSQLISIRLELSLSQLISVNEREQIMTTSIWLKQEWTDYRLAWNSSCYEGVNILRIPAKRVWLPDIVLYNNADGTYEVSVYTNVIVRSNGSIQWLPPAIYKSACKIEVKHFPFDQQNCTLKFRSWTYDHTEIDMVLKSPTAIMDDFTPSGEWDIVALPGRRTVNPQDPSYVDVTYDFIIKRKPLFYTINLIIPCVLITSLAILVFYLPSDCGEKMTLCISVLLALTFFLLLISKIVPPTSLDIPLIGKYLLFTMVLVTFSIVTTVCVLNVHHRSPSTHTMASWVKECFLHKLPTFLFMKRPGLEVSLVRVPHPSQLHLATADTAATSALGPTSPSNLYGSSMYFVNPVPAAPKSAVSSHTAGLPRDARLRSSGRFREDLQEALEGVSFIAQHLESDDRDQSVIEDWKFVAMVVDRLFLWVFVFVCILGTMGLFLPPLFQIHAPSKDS

[3] = target: T3, Neuronal acetylcholine receptor; alpha4/beta2 (Rattus norvegicus, UniProt P09483+P12390); assay: Displacement of [3H]epibatidine from rat forebrain alpha4beta2 nACHR
T3 sequence (P09483 whole entry): as the sequence (P09483 whole entry) above
T3 sequence (P12390 whole entry): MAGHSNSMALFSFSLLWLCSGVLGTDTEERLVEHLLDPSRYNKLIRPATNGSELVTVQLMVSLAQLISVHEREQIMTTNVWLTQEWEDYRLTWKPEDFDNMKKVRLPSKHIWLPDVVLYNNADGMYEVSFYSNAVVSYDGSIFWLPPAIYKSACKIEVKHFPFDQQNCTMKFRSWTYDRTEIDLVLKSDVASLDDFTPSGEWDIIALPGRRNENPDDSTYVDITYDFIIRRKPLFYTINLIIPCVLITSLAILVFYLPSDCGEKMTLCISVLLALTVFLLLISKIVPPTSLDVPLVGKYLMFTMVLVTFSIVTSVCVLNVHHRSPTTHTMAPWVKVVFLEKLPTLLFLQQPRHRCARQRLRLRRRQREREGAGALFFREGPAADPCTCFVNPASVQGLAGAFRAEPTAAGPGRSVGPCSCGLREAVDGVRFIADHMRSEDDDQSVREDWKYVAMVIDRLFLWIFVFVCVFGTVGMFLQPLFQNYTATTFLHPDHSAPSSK
In short: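 Competition binding was run on rat forebrain membrane homogenates.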

[4] = Selectivity for rat alpha-4-beta-2 nACHR over alpha3beta4 nACHR expressed in human HEK293 cells; type: cell-based
In short: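 Ki ratio (α3β4/α4β2), taken from competition binding Ki values measured on membrane homogenates of stably transfected cells expressing the respective nAChR subtypes.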

[5] = target: T4, Neuronal acetylcholine receptor; alpha2/beta2 (Rattus norvegicus, UniProt P12389+P12390); assay: Displacement of [3H]epibatidine from rat alpha-2-beta-2 nACHR expressed in human HEK293 cells; type: cell-based; in short: as §1
T4 sequence (P12389 whole entry): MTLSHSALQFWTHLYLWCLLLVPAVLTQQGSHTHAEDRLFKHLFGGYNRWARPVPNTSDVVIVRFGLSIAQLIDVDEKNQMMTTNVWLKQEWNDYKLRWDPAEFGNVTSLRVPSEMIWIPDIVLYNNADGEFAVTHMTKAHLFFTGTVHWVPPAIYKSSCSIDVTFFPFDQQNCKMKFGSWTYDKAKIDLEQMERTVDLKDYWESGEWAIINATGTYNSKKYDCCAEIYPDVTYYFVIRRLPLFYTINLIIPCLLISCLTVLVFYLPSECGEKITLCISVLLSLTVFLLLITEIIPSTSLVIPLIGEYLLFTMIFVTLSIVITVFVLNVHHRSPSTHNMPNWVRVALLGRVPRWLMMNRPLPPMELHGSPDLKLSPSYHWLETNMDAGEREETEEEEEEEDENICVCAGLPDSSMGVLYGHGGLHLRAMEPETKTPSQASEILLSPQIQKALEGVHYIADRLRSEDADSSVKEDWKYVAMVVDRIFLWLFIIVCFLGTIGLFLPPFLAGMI
T4 sequence (P12390 whole entry): as the sequence (P12390 whole entry) above

[6] = target: T5, Neuronal acetylcholine receptor; alpha2/beta4 (Rattus norvegicus, UniProt P12389+P12392); assay: Displacement of [3H]epibatidine from rat alpha-2-beta-4 nACHR expressed in human HEK293 cells; type: cell-based; in short: as §1
T5 sequence (P12389 whole entry): as the sequence (P12389 whole entry) above
T5 sequence (P12392 whole entry): as the sequence (P12392 whole entry) above

[7] = target: Neuronal acetylcholine receptor; alpha3/beta4 (Rattus norvegicus) (UniProt P04757+P12392); assay: Efficacy at rat alpha3beta4 nACHR expressed in human HEK293 cells by rubidium efflux assay relative to nicotine; type: functional, cell-based
In short: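 Agonist-stimulated 86Rb+ efflux in KXα3β4R2 cells stably expressing rat α3β4 nAChRs. Mean ± standard error of three independent experiments, each in quadruplicate.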

[8] = target: T6, Neuronal acetylcholine receptor; alpha4/beta2 (Rattus norvegicus) (UniProt P09483+P12390); assay: Efficacy at rat alpha4beta2 nACHR by rubidium efflux assay; type: functional
[9] = target: T6, Neuronal acetylcholine receptor; alpha4/beta2 (Rattus norvegicus); assay: Inhibition of nicotine-stimulated response at rat alpha-4-beta-2 nACHR at 100 uM; type: functional
[10] = target: T4, Neuronal acetylcholine receptor; alpha2/beta2; assay: Displacement of [3H]epibatidine from rat alpha2beta2 nACHR expressed in human HEK293 cells at 10 uM; type: cell-based
[11] = target: T5, Neuronal acetylcholine receptor; alpha2/beta4; assay: Displacement of [3H]epibatidine from rat alpha-2-beta-4 nACHR expressed in human HEK293 cells at 10 uM; type: cell-based
[12] = target: Neuronal acetylcholine receptor; alpha3/beta2 (Rattus norvegicus, UniProt P04757+P12390); assay: Displacement of [3H]epibatidine from rat alpha-3-beta-2 nACHR expressed in human HEK293 cells at 10 uM; type: cell-based
Chain of Neuronal acetylcholine receptor; alpha3/beta2 (P04757 whole entry): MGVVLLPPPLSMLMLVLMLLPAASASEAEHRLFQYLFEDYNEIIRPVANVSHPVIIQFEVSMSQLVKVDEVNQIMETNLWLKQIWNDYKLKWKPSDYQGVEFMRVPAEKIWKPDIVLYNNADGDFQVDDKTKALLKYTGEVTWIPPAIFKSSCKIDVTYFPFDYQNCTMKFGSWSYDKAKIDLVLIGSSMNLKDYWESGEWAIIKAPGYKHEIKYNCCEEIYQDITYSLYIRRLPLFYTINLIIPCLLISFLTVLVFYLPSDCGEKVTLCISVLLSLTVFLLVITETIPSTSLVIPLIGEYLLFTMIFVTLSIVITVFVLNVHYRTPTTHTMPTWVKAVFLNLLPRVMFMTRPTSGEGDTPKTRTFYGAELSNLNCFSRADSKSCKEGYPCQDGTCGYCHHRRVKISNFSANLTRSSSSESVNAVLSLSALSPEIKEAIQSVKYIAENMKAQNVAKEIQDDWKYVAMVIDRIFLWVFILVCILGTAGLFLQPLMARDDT
Chain of Neuronal acetylcholine receptor; alpha3/beta2 (P12390 whole entry): as the sequence (P12390 whole entry) above

[13] = target: T1, Neuronal acetylcholine receptor; alpha3/beta4; assay: Displacement of [3H]epibatidine from rat alpha-3-beta-4 nACHR expressed in human HEK293 cells at 10 uM; type: cell-based
[14] = target: T3, Neuronal acetylcholine receptor; alpha4/beta2; assay: Displacement of [3H]epibatidine from rat alpha-4-beta-2 nACHR expressed in human HEK293 cells at 10 uM; type: cell-based
[15] = target: T2, Neuronal acetylcholine receptor; alpha4/beta4; assay: Displacement of [3H]epibatidine from rat alpha-4-beta-4 nACHR expressed in human HEK293 cells at 10 uM; type: cell-based
[16] = Displacement of [3H]epibatidine from rat […] nACHR expressed in human HEK293 cells at 10 uM; type: cell-based

T1 sequence (P04757 whole entry): as the sequence (P04757 whole entry) above
T1 sequence (P12392 whole entry): as the sequence (P12392 whole entry) above

O=c1cccc2n1C[C@@H]1CNC[C@H]2C1 [CYTISINICLINE] gave a Ki [1] of 0.217 µM, a Ki [2] of 0.0021 µM and a Ki [3] of 0.00192 µM. It also gave a Ratio [4] of 144, a Ki [5] of 0.00107 µM and a Ki [6] of 0.00541 µM.
CCCCc1ccc(-c2ccc3n(c2=O)CC2CNCC3C2)cc1 (single isomer, unassigned) showed a Ratio [4] of 17.
Molecule O=c1c(-c2ccc(F)cc2)ccc2n1CC1CNCC2C1 (single isomer, unassigned) has a Ratio [4] of 157.
CN1CCC[C@H]1c1cccnc1 showed an Emax [7] of 100% and an Emax [8] of 100%.
With Cc1cc2n(c(=O)c1)CC1CNCC2C1 (racemic) the Ki [3] was 0.02 µM, the Ratio [4] was 3530 and the inhibition [9] was over 50%.
Work on O=c1ccccn1CC1CCCN(Cc2ccccc2)C1 (centres undefined) yielded a Ki [10] of 100 µM, a Ki [11] of 91 µM and a Ki [12] of 4.3 µM. For the same molecule, the Ki [13] was 83 µM, the Ki [14] was 0.54 µM and the Ki [15] was 1.4 µM. It also gave a Ki [16] of 54 µM.
O=c1ccccn1CC1CCCNC1 (centres undefined) showed a Ki [10] of 4.63 µM, a Ki [11] of 159 µM and a Ki [12] of 18.7 µM. It also gave a Ki [13] of 535 µM, a Ki [14] of 1.78 µM and a Ki [15] of 5.55 µM. It also gave a Ki [16] of 253 µM.
Molecule O=c1ccccn1CC1CCN(Cc2ccccc2)CC1 has a Ki [10] of 26 µM, a Ki [11] of 440 µM and a Ki [12] of 7.3 µM. The Ki [13] was 620 µM, the Ki [14] was 1.3 µM and the Ki [15] was 4.5 µM. The Ki [16] was 470 µM.
In the case of CN1CCCC(Cn2ccccc2=O)C1 (centres undefined), the Ki [10] is reported as 19 µM, the Ki [11] is reported as 180 µM and the Ki [12] is reported as 6 µM. For the same molecule, the Ki [13] was 160 µM, the Ki [14] was 0.98 µM and the Ki [15] was 2.6 µM. It also gave a Ki [16] of 76 µM.
Work on C=Cc1ccc2n(c1=O)CC1CNCC2C1 (single isomer, unassigned) yielded an Emax [8] of 22%.
Work on O=c1cc(CO)cc2n1CC1CNCC2C1 (racemic) yielded a Ki [3] of 0.038 µM, a Ratio [4] of 909 and an inhibition [9] of over 50%.
With O=c1ccccn1CC1CCNCC1 the Ki [11] was 80 µM, the Ki [12] was 12 µM and the Ki [13] was 750 µM. For the same molecule, the Ki [14] was 1.6 µM, the Ki [15] was 5.4 µM and the Ki [16] was 87 µM.
For CCC(=O)[C@H]1C2CNCC(C2)c2cccc(=O)n21 (single isomer, unassigned), the Ratio [4] was 18.
For COC(=O)[C@H]1C2CNCC(C2)c2cccc(=O)n21 (single isomer, unassigned), the Ratio [4] was 13.
In the case of Cc1ccc(-c2ccc3n(c2=O)CC2CNCC3C2)s1 (single isomer, unassigned), the Ratio [4] is reported as 59.
